Reference: ChEMBL document CHEMBL1136006, “New PET imaging agent for the serotonin transporter: [(18)F]ACF (2-[(2-amino-4-chloro-5-fluorophenyl)thio]-N,N-dimethyl-benzenmethanamine)” (J Med Chem, 2002)

Legend:
[1] = tested on: Rattus norvegicus; experiment: Effect of pretreatment with (+)-McN5652 with a dose of 2 mg/kg (i.v.) on specific binding of [18F]ACF in rat brain cortex; type: ADME, organism-based; parameters: dose 2 mg/kg, route intravenous; conditions: in vivo, iv
Method in brief: (§1)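 Rats pretreated iv with drug (2 mg/kg) or saline 5 min before iv [18F]ACF (50 μCi). Sacrificed 1 h after tracer. Brain regions were dissected, weighed and counted, and % dose/g was calculated against a diluted initial dose. Drug-treated rats were compared with saline controls by ANOVA/Dunnett's test (p<0.05). Three rats per point, average ± SD.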

[2] = tested on: Rattus norvegicus; experiment: Effect of pretreatment with (+)-McN5652 with a dose of 2 mg/kg (i.v.) on specific binding of [18F]ACF in rat brain hippocampus; type: ADME, organism-based; parameters: dose 2 mg/kg, route intravenous; conditions: in vivo, iv; method in brief: as §1
[3] = tested on: Rattus norvegicus; experiment: Effect of pretreatment with (+)-McN5652 with a dose of 2 mg/kg (i.v.) on specific binding of [18F]ACF in rat brain remainder; dose/g; type: ADME, organism-based; parameters: dose 2 mg/kg, route intravenous; conditions: in vivo, iv; method in brief: as §1
[4] = tested on: Rattus norvegicus; experiment: Effect of pretreatment with methylphenidate with a dose of 2 mg/kg (i.v.) on specific binding of [18F]ACF in rat brain hippocampus; type: ADME, organism-based; parameters: dose 2 mg/kg, route intravenous; conditions: in vivo, iv; method in brief: as §1
[5] = tested on: Rattus norvegicus; experiment: Effect of pretreatment with methylphenidate with a dose of 2 mg/kg (i.v.) on specific binding of [18F]ACF in rat brain hypothalamus; type: ADME, organism-based; parameters: dose 2 mg/kg, route intravenous; conditions: in vivo, iv; method in brief: as §1
[6] = tested on: Rattus norvegicus; experiment: Effect of pretreatment with nisoxatine with a dose of 2 mg/kg (i.v.) on specific binding of [18F]ACF in rat brain hypothalamus; type: ADME, organism-based; parameters: dose 2 mg/kg, route intravenous; conditions: in vivo, iv; method in brief: as §1
[7] = tested on: Rattus norvegicus; experiment: Effect of pretreatment with (+)-McN5652 with a dose of 2 mg/kg (i.v.) on specific binding of [18F]ACF in rat brain blood; type: ADME, organism-based; parameters: dose 2 mg/kg, route intravenous; conditions: in vivo, iv; method in brief: as §1
[8] = tested on: Rattus norvegicus; experiment: Effect of pretreatment with (+)-McN5652 with a dose of 2 mg/kg (i.v.) on specific binding of [18F]ACF in rat brain cerebellum; type: ADME, organism-based; parameters: dose 2 mg/kg, route intravenous; conditions: in vivo, iv; method in brief: as §1
[9] = species: Rattus norvegicus; experiment: Regional brain distribution of [18F]-ACF radiolabeled compound in rat striatum after 240 min; type: ADME, organism-based; conditions: in vivo, 4 h
Method in brief: (§2)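 Rats (three per group) under ether anesthesia got 30 μCi tracer in 0.2 mL saline into the femoral vein and were killed by cardiac excision at the stated time. Cortex, striatum, hippocampus, cerebellum, hypothalamus and the rest of brain were dissected, weighed and gamma counted. %dose/g was taken against counts of a diluted initial dose. Regional ratios are each region's %dose/g over cerebellum's. Mean ± SD.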

[10] = species: Rattus norvegicus; experiment: Regional brain distribution of [18F]-ACF radiolabeled compound in rat hypothalamus after 2 min; type: ADME, organism-based; conditions: in vivo; method in brief: as §2
[11] = species: Rattus norvegicus; experiment: Regional brain distribution of [18F]ACF radiolabeled compound in rat hypothalamus after 30 min; type: ADME, organism-based; conditions: in vivo, 0.5 h; method in brief: as §2
[12] = species: Rattus norvegicus; experiment: Regional brain distribution of [18F]ACF radiolabeled compound in rat remainder (rest of brain) after 120 min; type: ADME, organism-based; conditions: in vivo, 2 h; method in brief: as §2
[13] = species: Rattus norvegicus; experiment: Regional brain distribution of [18F]-ACF radiolabeled compound in rat remainder (rest of brain) after 240 min; type: ADME, organism-based; conditions: in vivo, 4 h; method in brief: as §2
[14] = species: Rattus norvegicus; experiment: Organ distribution of [18F]-ACF radiolabeled compound in rat lung after 240 min; type: ADME, organism-based; conditions: in vivo, 4 h
Method in brief: (§3)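 Under ether anesthesia, 30 μCi no-carrier-added tracer in 0.2 mL saline injected into the femoral vein. Rats killed by cardiac excision at the stated time. Organs were removed, weighed and counted; % dose/organ was calculated against counts of a 1% initial-dose standard. Three rats per time, average ± SD.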

[15] = species: Rattus norvegicus; experiment: Organ distribution of [18F]-ACF radiolabeled compound in rat muscle after 120 min; type: ADME, organism-based, Muscle tissue; conditions: in vivo, 2 h; method in brief: as §3
[16] = species: Rattus norvegicus; experiment: Organ distribution of [18F]-ACF radiolabeled compound in rat skin after 240 min; type: ADME, organism-based; conditions: in vivo, 4 h; method in brief: as §3
[17] = species: Rattus norvegicus; experiment: Organ distribution of [18F]ACF radiolabeled compound in rat spleen after 240 min; type: ADME, organism-based; conditions: in vivo, 4 h
Method in brief: (§4)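 Rats, three per time point, under ether anesthesia; 30 μCi tracer in 0.2 mL saline injected into femoral vein. Sacrificed by cardiac excision under ether at 2, 30, 60, 120 or 240 min. Organs removed, weighed and counted; % dose/organ calculated against counts of 1% of initial dose counted at the same time. Average of three rats ± SD.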

[18] = species: Rattus norvegicus; experiment: Regional brain distribution of [18F]-ACF radiolabeled compound in rat cerebellum after 240 min; type: ADME, organism-based; conditions: in vivo, 4 h; method in brief: as §2
[19] = species: Rattus norvegicus; experiment: Regional brain distribution of [18F]-ACF radiolabeled compound in rat cortex after 240 min; type: ADME, organism-based; conditions: in vivo, 4 h; method in brief: as §2
[20] = species: Rattus norvegicus; experiment: Organ distribution of [18F]ACF radiolabeled compound in rat bone after 120 min; type: ADME, organism-based, Bone element; conditions: in vivo, 2 h; method in brief: as §4
[21] = species: Rattus norvegicus; experiment: Organ distribution of [18F]-ACF radiolabeled compound in rat bone after 240 min; type: ADME, organism-based, Bone element; conditions: in vivo, 4 h; method in brief: as §3
[22] = species: Rattus norvegicus; experiment: Organ distribution of [18F]ACF radiolabeled compound in rat bone after 60 min; type: ADME, organism-based, Bone element; conditions: in vivo, 1 h; method in brief: as §4
[23] = species: Rattus norvegicus; experiment: Organ distribution of [18F]ACF radiolabeled compound in rat brain after 120 min; type: ADME, organism-based; conditions: in vivo, 2 h; method in brief: as §4
[24] = tested on: Rattus norvegicus; experiment: Ratio of effect of pretreatment with methylphenidate with a dose of 2 mg/kg (i.v.) on specific binding of [18F]ACF in rat brain hypothalamus to that of cerebellum; type: ADME, organism-based; parameters: dose 2 mg/kg, route intravenous; conditions: in vivo, iv
Method in brief: (§5)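 Rats (three per point) pretreated iv with competing drug at 2 mg/kg or saline (control) 5 min before iv [18F]ACF (50 μCi). At 1 h post tracer, brain regions (cortex, striatum, hippocampus, cerebellum, hypothalamus, remainder) dissected, weighed, counted as % dose/g and expressed as ratio to cerebellum. Average ± SD; ANOVA with Dunnett's test vs saline controls, p < 0.05.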

[25] = species: Rattus norvegicus; experiment: Ratio of regional brain distribution of [18F]-ACF radiolabeled compound in rat cerebellum to that of cerebellum after 60 min; type: ADME, organism-based; conditions: in vivo, 1 h
Method in brief: (§6)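 Rats, three per time point, given 30 μCi tracer in 0.2 mL saline into femoral vein under ether anesthesia; killed at 2, 30, 60, 120 or 240 min. Cortex, striatum, hippocampus, cerebellum, hypothalamus and rest of brain dissected, weighed, counted; % dose/g against diluted initial dose, then each region divided by cerebellum. Average of three rats ± SD.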

[26] = species: Rattus norvegicus; experiment: Ratio of regional brain distribution of [18F]-ACF radiolabeled compound in rat cortex to that of cerebellum after 120 min; type: ADME, organism-based; conditions: in vivo, 2 h; method in brief: as §6
[27] = species: Rattus norvegicus; experiment: Ratio of regional brain distribution of [18F]ACF radiolabeled compound in rat cortex to that of cerebellum after 2 min; type: ADME, organism-based; conditions: in vivo; method in brief: as §2
[28] = tested on: Rattus norvegicus; experiment: Ratio of effect of pretreatment with nisoxatine with a dose of 2 mg/kg (i.v.) on specific binding of [18F]ACF in rat brain remainder to that of cerebellum; type: ADME, organism-based; parameters: dose 2 mg/kg, route intravenous; conditions: in vivo, iv; method in brief: as §5
[29] = species: Rattus norvegicus; experiment: Ratio of regional brain distribution of [18F]-ACF radiolabeled compound in rat remainder to that of cerebellum after 120 min; type: ADME, organism-based; conditions: in vivo, 2 h; method in brief: as §2
[30] = species: Rattus norvegicus; experiment: Ratio of regional brain distribution of [18F]-ACF radiolabeled compound in rat remainder to that of cerebellum after 2 min; type: ADME, organism-based; conditions: in vivo; method in brief: as §2
[31] = species: Rattus norvegicus; experiment: Ratio of regional brain distribution of [18F]ACF radiolabeled compound in rat striatum to that of cerebellum after 30 min; type: ADME, organism-based; conditions: in vivo, 0.5 h; method in brief: as §2
[32] = species: Rattus norvegicus; experiment: Ratio of regional brain distribution of [18F]ACF radiolabeled compound in rat hypothalamus to that of cerebellum after 120 min; type: ADME, organism-based; conditions: in vivo, 2 h; method in brief: as §2
[33] = tested on: Rattus norvegicus; experiment: Ratio of effect of pretreatment with (+)-McN5652 with a dose of 2 mg/kg (i.v.) on specific binding of [18F]ACF in rat brain remainder to that of cerebellum; type: ADME, organism-based; parameters: dose 2 mg/kg, route intravenous; conditions: in vivo, iv; method in brief: as §5
[34] = species: Rattus norvegicus; experiment: Organ distribution of [18F]ACF radiolabeled compound in rat blood after 60 min; type: ADME, organism-based; conditions: in vivo, 1 h; method in brief: as §4
[35] = species: Rattus norvegicus; experiment: Ratio of regional brain distribution of [18F]-ACF radiolabeled compound in rat hippocampus to that of cerebellum after 30 min; type: ADME, organism-based; conditions: in vivo, 0.5 h; method in brief: as §6

Dose/g [1]: 0.24% | Dose/g [2]: 0.34% | Dose/g [3]: 0.23% | Dose/g [4]: 0.43% | Dose/g [5]: 0.52% | Dose/g [6]: 0.55% | Dose/g [7]: 0.26% | Dose/g [8]: 0.17% | Dose/g [9]: 0.05% | Dose/g [10]: 1.76% | Dose/g [11]: 0.85% | Dose/g [12]: 0.12% | Dose/g [13]: 0.03% | Dose/g [14]: 0.15 % dose/organ | Dose/g [15]: 4.02 % dose/organ | Dose/g [16]: 1.53 % dose/organ | Dose/g [17]: 0.03 % dose/organ | Dose/g [18]: 0.02% | Dose/g [19]: 0.03% | Dose/g [20]: 0.28 % dose/organ | Dose/g [21]: 0.27 % dose/organ | Dose/g [22]: 0.08 % dose/organ | Dose/g [23]: 0.21 % dose/organ | Ratio [24]: 3.05 | Ratio [25]: 1 | Ratio [26]: 1.77 | Ratio [27]: 1.84 | Ratio [28]: 2.17 | Ratio [29]: 2.34 | Ratio [30]: 1.32 | Ratio [31]: 2.06 | Ratio [32]: 3.23 | Ratio [33]: 1.37 | Dose/g [34]: 4.65% | Ratio [35]: 1.89
Structure (SMILES): CN(C)Cc1ccccc1Sc1cc(F)c(Cl)cc1N
